The source made the active and inactive calls. The rule behind the calls is not given here.
Assays:
[1] = target: T1, Pantothenate kinase, putative (Plasmodium falciparum (isolate 3D7)) (UniProt Q8ILP4); assay: Inhibition of pantothenate kinase in Plasmodium falciparum 3D7 trophozoites at 100 uM using [14C]pantothenate as substrate after 15 to 60 mins by TopCount scintillation counting method relative to control
T1 sequence (whole entry): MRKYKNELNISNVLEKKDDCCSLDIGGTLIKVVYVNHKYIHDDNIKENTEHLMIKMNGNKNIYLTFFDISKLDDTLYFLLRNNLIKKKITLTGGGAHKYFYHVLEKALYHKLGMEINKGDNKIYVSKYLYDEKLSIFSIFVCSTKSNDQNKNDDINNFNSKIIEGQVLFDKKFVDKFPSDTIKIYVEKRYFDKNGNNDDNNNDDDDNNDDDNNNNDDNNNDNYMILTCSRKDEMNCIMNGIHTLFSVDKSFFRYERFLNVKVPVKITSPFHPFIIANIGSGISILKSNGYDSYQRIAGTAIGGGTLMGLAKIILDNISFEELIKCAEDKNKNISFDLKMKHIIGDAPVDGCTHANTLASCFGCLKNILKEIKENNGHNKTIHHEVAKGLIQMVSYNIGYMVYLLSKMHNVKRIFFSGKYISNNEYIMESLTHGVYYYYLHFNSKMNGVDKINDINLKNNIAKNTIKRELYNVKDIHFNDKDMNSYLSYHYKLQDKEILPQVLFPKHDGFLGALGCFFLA
Summary of the method: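 [14C]Pantothenate phosphorylation by PanK in P. falciparum lysate with compound at 100 μM. Pantothenate was 1.8 μM for R-compounds and 1 μM for S-compounds. Incubation period was pre-set within the linear range; percent inhibition versus DMSO-only controls. 3–8 experiments in duplicate, SEM.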

Plasmodium falciparum [2] = assay: Antimalarial activity against Plasmodium falciparum 3D7 infected in human erythrocytes after 96 hrs in presence of 1 uM pantothenate by SYBR green fluorescence-based method; format: functional, organism-based; conditions: 3D7, 96 h
Summary of the method: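 Blood-stage parasites cultured 96 h in medium with 1 μM pantothenate across a range of compound concentrations; IC50 is the concentration giving 50% inhibition of proliferation. Each experiment run in triplicate, 2–7 independent experiments; mean ± range/2 (n = 2) or SEM (n = 3–7).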

[3] = Cytotoxicity against HEK293 cells assessed as inhibition of cell proliferation at 100 uM after 96 hrs by CellTiter-Glo assay relative to control; format: cell-based; conditions: human
Summary of the method: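 HEK-293 proliferation measured over 96 h with compound at 100 μM; percent inhibition reported.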

[4] = Cytotoxicity against human WI38 cells assessed as inhibition of cell proliferation at 100 uM after 48 hrs by CellTiter-Glo assay relative to control; format: cell-based, WI-38
Summary of the method: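 WI-38 proliferation measured over 48 h with compound at 100 μM; percent inhibition reported.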

Plasmodium falciparum [5] = assay: Ratio of IC50 for Plasmodium falciparum 3D7 infected in human erythrocytes in presence of 100 uM pantothenate to IC50 for Plasmodium falciparum 3D7 infected in human erythrocytes in presence of 1 uM pantothenate; format: functional
Summary of the method: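 Paired 96 h proliferation assays with parasites in medium containing 100 μM versus 1 μM pantothenate. Fold-increase = IC50 at 100 μM pantothenate divided by IC50 at 1 μM. Two independent experiments in triplicate; error is range/2.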

[6] = Cysteine reactivity at pH 7.4 after 2 hrs by 1H NMR analysis; format: physicochemical; conditions: pH 7.4, 2 h
Summary of the method: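 Compound mixed with glutathione or L-cysteine at pH 7.4 and monitored by NMR for 2 h. The first spectrum was acquired 15 min after mixing. N-ethylmaleimide served as a reactive Michael acceptor reference.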

[7] = Selectivity index, ratio of cytotoxic concentration for human WI38 cells to IC50 for Plasmodium falciparum 3D7 infected in human erythrocytes in presence of 1 uM pantothenate; format: toxicity, cell-based; conditions: read-out: Selectivity Index
[8] = target: T2, Pantothenate kinase, putative (Plasmodium falciparum (isolate 3D7), UniProt Q8ILP4); assay: Inhibition of pantothenate kinase in Plasmodium falciparum 3D7 trophozoites using [14C]pantothenate as substrate after 15 mins by TopCount scintillation counting method
T2 sequence (Q8ILP4 whole entry): T1 sequence (whole entry)
Summary of the method: (§1)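 PanK activity in P. falciparum lysate with 1.8 μM [14C]pantothenate and increasing compound concentrations, 15 min incubation within the linear range. Percent inhibition from [14C]pantothenate phosphorylated versus no compound. 2–5 experiments in duplicate; mean ± range/2 or SEM.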

[9] = Selectivity index, ratio of cytotoxic concentration for HEK293 cells to IC50 for Plasmodium falciparum 3D7 infected in human erythrocytes in presence of 1 uM pantothenate; format: toxicity, cell-based; conditions: read-out: Selectivity Index
[10] = target: T1, Pantothenate kinase, putative (Plasmodium falciparum (isolate 3D7)); assay: Inhibition of pantothenate kinase in Plasmodium falciparum 3D7 trophozoites at 1 to 100 uM using [14C]pantothenate as substrate after 15 mins by TopCount scintillation counting method; summary of the method: as §1
[11] = Drug metabolism in human erythrocytes infected with Plasmodium falciparum 3D7 trophozoites assessed as esterase-mediated compound hydrolysis at 1 mM after 3 hrs by 1H-13C-HSQC NMR analysis; format: ADME, cell-based; conditions: 1000 µM
Summary of the method: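 Infected erythrocytes (>95% parasitemia) incubated 3 h with 13C3-labelled or unlabelled compound. Metabolites were extracted from about 2 × 10^8 parasites and analysed by 1H-13C HSQC in D2O with 200 μM TSP as shift reference. Two independent experiments.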

Row | SMILES | inhibition [1] | IC50 (Plasmodium falciparum [2]) | inhibition at 96 h, 100 µM [3] | inhibition at 48 h, 100 µM [4] | Ratio IC50 (Plasmodium falciparum [5]) | Drug metabolism [6] | selectivity ratio [7] | IC50 [8] | selectivity ratio [9] | inhibition [10] | Drug metabolism [11]
1 | CC(C)(C)OC(=O)/C=C/NC(=O)[C@@H](O)C(C)(C)CO | < 25% | > 100 µM | -8% | 14% |  |  |  |  |  |  | 
2 | CCOC(=O)/C=C/N1CCCCCCCC1=O | inactive | 61 µM |  |  | 1.4 |  |  |  |  |  | 
3 | CC(C)(CO)[C@@H](O)C(=O)N/C=C/C(=O)OCc1ccccc1 | > 90% | 13 µM | 5% | 19% | >7.7 | Metabolite_Notdetected | > 8 | 0.14 µM | > 8 |  | 
4 | CC(C)(C)OC(=O)/C=C\NC(=O)[C@H](O)C(C)(C)CO | < 25% | 39 µM | -9% | -14% | 1 |  |  |  |  |  | 
5 | CC(C)(CO)[C@H](O)C(=O)N/C=C/C(=O)OCc1ccccc1 | < 25% | > 100 µM | -6% | 19% |  |  |  |  |  |  | 
6 | CCOC(=O)/C=C\NC(=O)[C@H](O)C(C)(C)CO | < 25% | > 200 µM | -6% | 1% |  |  |  |  |  |  | 
7 | COC(=O)/C=C/NC(=O)[C@H](O)C(C)(C)CO | > 90% | > 200 µM | 0% | 4% |  |  |  |  |  | Active | 
8 | COC(=O)/C=C\NC(=O)[C@H](O)C(C)(C)CO | < 25% | > 200 µM |  |  |  |  |  |  |  |  | 
9 | COC(=O)/C=C/NC(=O)[C@@H](O)C(C)(C)CO | < 25% | > 100 µM | -2% | -18% |  |  |  |  |  |  | 
10 | CCOC(=O)/C=C/NC(=O)c1ccccc1 | inactive | 158 µM |  |  | 1 |  |  |  |  |  | 
11 | CC(C)(CO)[C@@H](O)C(=O)N/C=C\C(=O)OCc1ccccc1 | < 25% | 89 µM | 7% | 4% | 0.9 |  |  |  |  |  | 
12 | CC(C)(CO)[C@@H](O)C(=O)N/[13CH]=[13CH]/[13C](=O)OCc1ccccc1 |  |  |  |  |  |  |  |  |  |  | Metabolite_Notdetected
13 | CCOC(=O)/C=C/NC(=O)[C@H](O)C(C)(C)CO | > 90% | 159 µM | -5% | 36% | >1.3 |  | > 0.6 |  | > 0.6 | Active | 
14 | CCOC(=O)/C(C)=C/NC(=O)[C@@H]1OC(C)(C)OCC1(C)C | inactive | 93 µM |  |  | 1 |  |  |  |  |  | 
15 | CCOC(=O)/C(C)=C/NC(=O)c1ccccc1 | inactive | 120 µM |  |  | 1 |  |  |  |  |  | 
16 | CC(C)(C)OC(=O)/C=C/NC(=O)[C@H](O)C(C)(C)CO | > 90% | 42 µM | -1% | 0% | 3.1 |  | > 2 |  | > 2 | Active | 
17 | CCOC(=O)/C=C/N1CCCCCCC1=O | inactive | 93 µM |  |  | 1 |  |  |  |  |  | 
18 | CCOC(=O)/C=C/NC(=O)c1cccnc1 | inactive | > 200 µM |  |  |  |  |  |  |  |  | 
19 | CC(C)(CO)[C@@H](O)C(=O)N/[13CH]=[13CH]/[13C](=O)O |  |  |  |  |  |  |  |  |  |  | Metabolite_Detected
20 | CCOC(=O)/C=C\NC(=O)[C@@H](O)C(C)(C)CO | < 25% | > 100 µM | -6% | -6% |  |  |  |  |  |  | 
21 | CCOC(=O)/C=C/N1CCCCCC1=O | inactive | 181 µM |  |  | 0.9 |  |  |  |  |  | 
22 | CC(C)(CO)[C@H](O)C(=O)N/C=C\C(=O)OCc1ccccc1 | < 25% | > 100 µM | -7% | -2% |  |  |  |  |  |  | 
23 | CCOC(=O)/C=C/NC(=O)[C@@H](O)C(C)(C)CO | < 25% | > 100 µM | -9% | -6% |  |  |  |  |  |  | 
24 | CC(C)(CO)[C@H](O)C(=O)N/C=C/C(=O)O | < 25% | > 100 µM | -10% | 17% |  |  |  |  |  |  | 
25 | CC(C)(C)OC(=O)/C=C\NC(=O)[C@@H](O)C(C)(C)CO | < 25% | > 100 µM | -11% | 26% |  |  |  |  |  |  | 
26 | CCOC(=O)/C(C)=C/NC(=O)[C@H](O)C(C)(C)CO | Active | > 200 µM |  |  |  |  |  |  |  | inactive | 
27 | CC(C)(CO)[C@H](O)C(=O)N/C=C\C(=O)O | < 25% | > 100 µM | -11% | -19% |  |  |  |  |  |  | 
28 | CC(C)(CO)[C@@H](O)C(=O)N/C=C\C(=O)O | < 25% | > 200 µM |  |  |  |  |  |  |  |  | 
29 | CCOC(=O)/C=C/NC(=O)[C@@H]1OC(C)(C)OCC1(C)C | inactive | 144 µM |  |  | 0.9 |  |  |  |  |  | 
30 | COC(=O)/C=C\NC(=O)[C@@H](O)C(C)(C)CO | < 25% | > 100 µM | -12% | -20% |  |  |  |  |  |  | 

Reference: ChEMBL document CHEMBL4138249, “Structure-activity analysis of CJ-15,801 analogues that interact with Plasmodium falciparum pantothenate kinase and inhibit parasite proliferation” (Eur J Med Chem, 2018)
